Source: ChEMBL document CHEMBL2375243, “Synthesis and antioxidant properties of substituted 2-phenyl-1H-indoles” (Bioorg Med Chem Lett, 2013)
Activity calls are given as the source filed them. The calls are words filed in the database; no cut-off is given here.

Legend:
Liver [1] = assay: Antioxidant activity in Wistar rat liver assessed as inhibition of Fe2+/ascorbate-induced lipid peroxidation at 0.1 mM after 1 hr by TBARS assay relative to control; assay type: functional, tissue-based
How it was run: (§1)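 Lipid peroxidation assay: MDA formation measured with thiobarbituric acid. Tested at 1 mM and 0.1 mM, melatonin as positive control. Values are % mean inhibition from at least triplicate analyses.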

Liver [2] = assay: Antioxidant activity in Wistar rat liver assessed as inhibition of Fe2+/ascorbate-induced lipid peroxidation at 1 mM after 1 hr by TBARS assay relative to control; assay type: functional, tissue-based; how it was run: as §1
[3] = Antioxidant activity of the compound assessed as inhibition of xanthine-xanthine oxidase-mediated superoxide radical formation at 0.1 mM after 3 mins by NBT reduction assay relative to control; assay type: functional
How it was run: (§2)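 Superoxide anion generated by xanthine/xanthine oxidase and detected spectrophotometrically by nitroblue tetrazolium reduction. Test concentrations 1 mM and 0.1 mM, melatonin as positive control. Values are % mean inhibition from at least triplicate determinations.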

[4] = Antioxidant activity of the compound assessed as inhibition of xanthine-xanthine oxidase-mediated superoxide radical formation at 1 mM after 3 mins by NBT reduction assay relative to control; assay type: functional; how it was run: as §2
[5] = tested on: Radical scavenging activity; assay: Antioxidant activity of the compound assessed as DPPH free radical scavenging activity at 0.1 mM after 30 mins by spectrophotometric analysis relative to control; assay type: functional
How it was run: (§3)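 Free-radical scavenging measured as bleaching of the stable radical DPPH at 517 nm. Tested at 1 mM and 0.1 mM, melatonin as positive control. Results are % mean inhibition, average of at least triplicate analyses.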

[6] = tested on: Radical scavenging activity; assay: Antioxidant activity of the compound assessed as DPPH free radical scavenging activity at 1 mM after 30 mins by spectrophotometric analysis relative to control; assay type: functional; how it was run: as §3

| Compound | inhibition (Liver [1]) | inhibition (Liver [2]) | inhibition [3] | inhibition [4] | inhibition [5] | inhibition [6] |
| --- | --- | --- | --- | --- | --- | --- |
| Nc1ccc(-c2cc3cc(F)ccc3[nH]2)cc1 | 17% | 19% | 20% | 35% | 18% | 28% |
| COc1cc(-c2cc3ccccc3[nH]2)cc(OC)c1OC | 33% | 28% | 13% | 42% | 9% | 35% |
| Nc1ccc(-c2cc3cccc(F)c3[nH]2)cc1 | 26% | 30% | 15% | 23% | 43% | 77% |
| COc1ccc2[nH]c(-c3ccc(N)cc3)cc2c1 | 33% | 42% | 14% | 35% | 69% | 85% |
| COc1cc(-c2cc3cc(F)ccc3[nH]2)cc(OC)c1OC | 10% | 19% | 9% | 50% | 3% | 23% |
| COc1ccc(-c2cc3ccccc3[nH]2)cc1OC | 13% | 27% | 12% | 70% | 12% | 44% |
| COc1ccc(-c2cc3cc(F)ccc3[nH]2)cc1OC | 10% | 24% | inactive | 51% | 2% | 21% |
| Nc1ccc(-c2cc3ccc(F)cc3[nH]2)cc1 | 22% | 35% | 35% | 81% | 65% | 80% |
| Nc1ccc(-c2cc3c(Cl)cccc3[nH]2)cc1 | 30% | 30% | inactive | 18% | 44% | 69% |
| Nc1ccc(-c2cc3ccc(Cl)cc3[nH]2)cc1 | 35% | 35% | 17% | 20% | 50% | 77% |
| COc1ccc(-c2cc3cc(F)cc(Cl)c3[nH]2)cc1OC | 13% | 24% | inactive | 39% | inactive | 10% |
| COc1ccc(-c2cc3cc(F)cc(Cl)c3[nH]2)cc1 | 6% | 33% | inactive | 32% | inactive | inactive |
| Nc1ccc(-c2cc3ccccc3[nH]2)cc1 | 13% | 26% | 16% | 30% | 43% | 74% |
| O=[N+]([O-])c1ccc(-c2cc3cc(F)cc(Cl)c3[nH]2)cc1 | 5% | 20% | inactive | 39% | inactive | 5% |
| COc1ccc(-c2cc3ccccc3[nH]2)cc1 | 14% | 24% | 12% | 43% | 6% | 38% |
| COc1ccc(-c2cc3cc(F)ccc3[nH]2)cc1F | 7% | 13% | inactive | inactive | inactive | inactive |
| COc1ccc2[nH]cc(CCNC(C)=O)c2c1 | 45% | 85% | 19% | 75% | 81% | 98% |
| Nc1ccc(-c2cc3cc(Cl)ccc3[nH]2)cc1 | 30% | 31% | inactive | 22% | 23% | 70% |
